“Also recorded” adds a separate entry of the source.
How the values were obtained:
FL huCD4 Q24A = FL huCD4 Q24A (Homo sapiens, UniProt P01730, Q24A); assay: CADA down-modulation of cellular huCD4; format: cell-based
In short: (§1)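 HEK293T cells, seeded overnight in DMEM with 10% serum, 1 mM sodium pyruvate and 0.075% NaHCO₃, were lipofected with full-length human CD4 (WT or mutant). Test compound in DMSO was added 6 h post-transfection as 1:5 serial dilutions (50–0.016 μM) for 48 h. Surface CD4 was stained with FITC/APC anti-CD4 (SK3) and read by flow cytometry. IC50 is 50% of the untreated signal, from four-parameter fits of ≥3 replicate experiments. FC is mutant/WT mean IC50.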

FL huCD4 V5A = FL huCD4 V5A (Homo sapiens, UniProt P01730, V5A); assay: CADA down-modulation of cellular huCD4; format: cell-based
In short: as §1

huCD4_1–32-YFP K26A = huCD4_1–32-YFP K26A (Homo sapiens, UniProt P01730, K26A); assay: CADA inhibition of huCD4_1–32-YFP secretion; format: cell-based
In short: (§2)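 HEK293T cells were grown in DMEM with 10% FBS and 10 mM HEPES, seeded and left to adhere overnight, then transiently transfected with plasmid by Lipofectamine. Test compound was added 6 h after transfection as a 1:5 serial dilution (50 to 0.016 μM) for 48 h. Secreted YFP in the supernatant was captured on GFP-Trap magnetic beads for 1 h, washed with PBS and measured by flow cytometry. IC50 is the concentration that halves the signal relative to the untreated control, taken from a four-parameter fit of at least three replicate experiments. FC is the mutant mean IC50 divided by the WT mean IC50.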

FL huCD4 G31A = FL huCD4 G31A (Homo sapiens, UniProt P01730, G31A); assay: CADA down-modulation of cellular huCD4; format: cell-based
In short: as §1

FL huCD4 Q15A = FL huCD4 Q15A (Homo sapiens, UniProt P01730, Q15A); assay: CADA down-modulation of cellular huCD4; format: cell-based
In short: as §1

[1] = molecular target: truncated huCD4 D1D2 Q15A;P20A (Homo sapiens, UniProt P01730, P20A/Q15A); assay: Cell-free in vitro translation and translocation; format: biochemical
In short: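 Truncated huCD4 D1D2 (lacking glycosylation sites and membrane anchor) was made by PCR and transcribed with T7. Proteinase K protection ran 30 min on ice and was quenched with PMSF. Products were separated by SDS-PAGE and imaged by phosphor imaging. The SP-cleaved band was normalised to the matching control. Data are from 2–5 independent experiments, compared with WT by Welch t test.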

huCD4_1–32-YFP G4A = huCD4_1–32-YFP G4A (Homo sapiens, UniProt P01730, G4A); assay: CADA inhibition of huCD4_1–32-YFP secretion; format: cell-based
In short: as §2

FL huCD4 P20L = FL huCD4 P20L (Homo sapiens, UniProt P01730, P20L); assay: CADA down-modulation of cellular huCD4; format: cell-based; conditions: HEK293T, 48h
In short: as §1

huCD4_1–32-YFP P6A = huCD4_1–32-YFP P6A (Homo sapiens, UniProt P01730, P6A); assay: CADA inhibition of huCD4_1–32-YFP secretion; format: cell-based
In short: as §2

huCD4_1–32-YFP Q24A = huCD4_1–32-YFP Q24A (Homo sapiens, UniProt P01730, Q24A); assay: CADA inhibition of huCD4_1–32-YFP secretion; format: cell-based
In short: as §2

FL huCD4 K26E = FL huCD4 K26E (Homo sapiens, UniProt P01730, K26E); assay: CADA down-modulation of cellular huCD4; format: cell-based; conditions: HEK293T, 48h
In short: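 Transient transfection of HEK293T cells (Lipofectamine), seeded the night before. Test compound added 6 h post-transfection as a serial 1:5 dilution from 50 to 0.016 μM, then 48 h culture. Surface CD4 stained with FITC- or APC-labelled anti-human CD4 (clone SK3) and read by flow cytometry. IC50 is the concentration reducing signal to 50% of untreated control, interpolated from four-parameter curves (≥3 replicate experiments; 95% CI).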

FL huCD4 WT = FL huCD4 WT (Homo sapiens, UniProt P01730); assay: CADA down-modulation of cellular huCD4; format: cell-based
In short: as §1

FL huCD4 L10A = FL huCD4 L10A (Homo sapiens, UniProt P01730, L10A); assay: CADA down-modulation of cellular huCD4; format: cell-based
In short: as §1

FL huCD4 K26R = FL huCD4 K26R (Homo sapiens, UniProt P01730, K26R); assay: CADA down-modulation of cellular huCD4; format: cell-based; conditions: HEK293T, 48h
In short: as §1

huCD4_1–32-YFP R3A = huCD4_1–32-YFP R3A (Homo sapiens, UniProt P01730, R3A); assay: CADA inhibition of huCD4_1–32-YFP secretion; format: cell-based
In short: as §2

mouse CD4 (mCD4) = conditions: cell surface expression of mCD4; cited from earlier work
FL huCD4 P20G = FL huCD4 P20G (Homo sapiens, UniProt P01730, P20G); assay: CADA down-modulation of cellular huCD4; format: cell-based; conditions: HEK293T, 48h
In short: as §1

huCD4_1–32-YFP T23A = huCD4_1–32-YFP T23A (Homo sapiens, UniProt P01730, T23A); assay: CADA inhibition of huCD4_1–32-YFP secretion; format: cell-based
In short: as §2

FL huCD4 L11A = FL huCD4 L11A (Homo sapiens, UniProt P01730, L11A); assay: CADA down-modulation of cellular huCD4; format: cell-based
In short: as §1

huCD4_1–32-YFP L19A = huCD4_1–32-YFP L19A (Homo sapiens, UniProt P01730, L19A); assay: CADA inhibition of huCD4_1–32-YFP secretion; format: cell-based
In short: as §2

huCD4_1–32-YFP K32A = huCD4_1–32-YFP K32A (Homo sapiens, UniProt P01730, K32A); assay: CADA inhibition of huCD4_1–32-YFP secretion; format: cell-based; conditions: read-out: Secreted YFP IC50 (μM) Mean, HEK293T, CADA 48h
In short: as §2

FL huCD4 A22V = FL huCD4 A22V (Homo sapiens, UniProt P01730, A22V); assay: CADA down-modulation of cellular huCD4; format: cell-based
In short: as §1

FL huCD4 Q15A;P20A = FL huCD4 Q15A;P20A (Homo sapiens, UniProt P01730, P20A/Q15A); assay: CADA down-modulation of cellular huCD4; format: cell-based; conditions: HEK293T, 48h
In short: as §1

[2] = + less, − more sensitive to CADA
[3] = read-out: Cellular huCD4 IC50 (μM) Mean, HEK293T, CADA 48h
[4] = read-out: Secreted YFP IC50 (μM) Mean, HEK293T, CADA 48h

C=C1CN(S(=O)(=O)c2ccc(C)cc2)CCCN(Cc2ccccc2)CCCN(S(=O)(=O)c2ccc(C)cc2)C1 [CADA, Cyclotriazadisulfonamide]
Cellular huCD4 FC (fold change of mean IC50 relative to WT) (FL huCD4 Q24A; [2]): +2.3 | IC50 (FL huCD4 Q24A; [3]): 1.22 µM | Cellular huCD4 FC (fold change of mean IC50 relative to WT) (FL huCD4 V5A; [2]): −1.9 | IC50 (FL huCD4 V5A; [3]): 0.29 µM | Secreted YFP FC (fold change of mean IC50 relative to WT) (huCD4_1–32-YFP K26A; [2]): >+39 | IC50 (huCD4_1–32-YFP K26A; [4]): > 50 µM | Cellular huCD4 FC (fold change of mean IC50 relative to WT) (FL huCD4 G31A; [2]): +1.3 | IC50 (FL huCD4 G31A; [3]): 0.72 µM | Cellular huCD4 FC (fold change of mean IC50 relative to WT) (FL huCD4 Q15A; [2]): >+93 | IC50 (FL huCD4 Q15A; [3]): > 50 µM | inhibitory effect of CADA on protein translocation compared to WT ([1]; 15 μM CADA): responded significantly less to CADA | effect of CADA on co-translational translocation ([1]; increasing doses of CADA): full resistance to CADA | Secreted YFP FC (fold change of mean IC50 relative to WT) (huCD4_1–32-YFP G4A; [2]): −1.4 | IC50 (huCD4_1–32-YFP G4A; [4]): 0.91 µM | sensitivity to CADA (FL huCD4 P20L): completely resistant to CADA | Secreted YFP FC (fold change of mean IC50 relative to WT) (huCD4_1–32-YFP P6A; [2]): −2.3 | IC50 (huCD4_1–32-YFP P6A; [4]): 0.55 µM | Secreted YFP FC (fold change of mean IC50 relative to WT) (huCD4_1–32-YFP Q24A; [2]): +3.3 | IC50 (huCD4_1–32-YFP Q24A; [4]): 4.22 µM | sensitivity to CADA (FL huCD4 K26E): copied the alanine substitution phenotypes | Cellular huCD4 FC (fold change of mean IC50 relative to WT) (FL huCD4 WT; [2]): 1.00 | IC50 (FL huCD4 WT; [3]): 0.54 µM | Cellular huCD4 FC (fold change of mean IC50 relative to WT) (FL huCD4 L10A; [2]): −2.7 | IC50 (FL huCD4 L10A; [3]): 0.2 µM | sensitivity to CADA (FL huCD4 K26R): kept full sensitivity to CADA | Secreted YFP FC (fold change of mean IC50 relative to WT) (huCD4_1–32-YFP R3A; [2]): +1.6 | IC50 (huCD4_1–32-YFP R3A; [4]): 1.99 µM | sensitivity of mouse CD4 to CADA (mouse CD4 (mCD4)): not affected by CADA; also recorded: completely resistant to CADA | sensitivity to CADA (FL huCD4 P20G): fully restored CADA sensitivity | Secreted YFP FC (fold change of mean IC50 relative to WT) (huCD4_1–32-YFP T23A; [2]): +1.9 | IC50 (huCD4_1–32-YFP T23A; [4]): 2.36 µM | Cellular huCD4 FC (fold change of mean IC50 relative to WT) (FL huCD4 L11A; [2]): −4.5 | IC50 (FL huCD4 L11A; [3]): 0.12 µM | Secreted YFP FC (fold change of mean IC50 relative to WT) (huCD4_1–32-YFP L19A; [2]): +3.6 | IC50 (huCD4_1–32-YFP L19A; [4]): 4.57 µM | IC50 (huCD4_1–32-YFP K32A): 17.6 µM | Cellular huCD4 FC (fold change of mean IC50 relative to WT) (FL huCD4 A22V; [2]): +1.5 | IC50 (FL huCD4 A22V; [3]): 0.79 µM | sensitivity to CADA (FL huCD4 Q15A;P20A): no longer responded to CADA

Reference: PMC6980386 (Traffic (Copenhagen, Denmark), 2019)
